From ChEMBL document CHEMBL1153637, “Identification and optimisation of a novel series of pyrimidine based cyclooxygenase-2 (COX-2) inhibitors. Utilisation of a biotransformation approach” (Bioorg Med Chem Lett, 2009) come the findings set out here.

Active and inactive are the calls of the source. The rule behind the calls is not given here.

As a reminder, the IC50 is the concentration that inhibits the measured activity by half. For orientation: ED50 means the dose that gives a 50% effect, or the effect in half of the subjects.

T1 sequence (P23219 whole entry): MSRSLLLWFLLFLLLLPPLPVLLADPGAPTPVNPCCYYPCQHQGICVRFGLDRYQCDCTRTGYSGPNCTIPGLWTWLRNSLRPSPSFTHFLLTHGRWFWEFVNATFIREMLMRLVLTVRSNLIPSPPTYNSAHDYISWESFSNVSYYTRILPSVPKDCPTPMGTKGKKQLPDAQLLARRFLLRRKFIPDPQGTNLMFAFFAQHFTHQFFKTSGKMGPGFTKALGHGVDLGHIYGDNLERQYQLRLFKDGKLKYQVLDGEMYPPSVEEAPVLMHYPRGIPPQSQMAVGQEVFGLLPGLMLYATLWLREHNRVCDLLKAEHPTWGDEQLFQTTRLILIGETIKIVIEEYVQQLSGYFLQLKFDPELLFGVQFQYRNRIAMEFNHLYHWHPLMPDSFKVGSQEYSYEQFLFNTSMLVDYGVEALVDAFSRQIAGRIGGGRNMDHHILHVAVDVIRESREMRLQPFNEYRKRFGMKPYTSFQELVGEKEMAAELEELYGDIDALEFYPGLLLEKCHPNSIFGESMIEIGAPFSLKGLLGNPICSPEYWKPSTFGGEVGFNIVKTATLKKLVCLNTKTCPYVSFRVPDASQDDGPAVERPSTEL

One experiment addresses T1, Prostaglandin G/H synthase 1 (Homo sapiens, UniProt P23219). Kind of experiment: Inhibition of human COX1 expressed in african green monkey COS cells assessed as inhibition of arachidonic acid-stimulated PGE2 production upto 100 uM by enzyme immunoassay. It counts as cell-based. The method in brief:
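COS cells stably expressing human COX-1 were stimulated with arachidonic acid, and PGE2 production was measured. IC50 was taken as the concentration inhibiting PGE2 output.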
Consider `CS(=O)(=O)c1ccc(-c2cnc(C(O)c3ccccc3)nc2-c2ccc(F)cc2)cc1` (configuration not stated), for which the result was inactive.

In a further experiment the target is T1, Prostaglandin G/H synthase 1. Kind of experiment: Inhibition of human COX1 expressed in african green monkey COS cells assessed as inhibition of arachidonic acid-stimulated PGE2 production by enzyme immunoassay. It counts as cell-based.
Regarding `CS(=O)(=O)c1ccc(-c2cnc(Oc3ccccc3)nc2-c2ccc(F)cc2)cc1`, the IC50 is above 100000 nM.

On to `CS(=O)(=O)c1ccc(-c2cnc(Cc3ccc(F)cc3F)nc2-c2ccc(F)cc2)cc1`, for which the IC50 was above 52100 nM.

In the case of `CC(C)c1ncc(-c2ccc(S(C)(=O)=O)cc2)c(-c2ccc(F)cc2)n1`, the 50% inhibitory concentration (IC50) stood at 10000 nM.

Take `CS(=O)(=O)c1ccc(-c2cnc(Cc3ccccc3)nc2-c2ccc(F)cc2)cc1`: the 50% inhibitory concentration (IC50) is above 34000 nM.

`CS(=O)(=O)c1ccc(-c2cnc(CC3CCCCC3)nc2-c2ccc(F)cc2)cc1`: the IC50 stood at 2970 nM.

Take `CS(=O)(=O)c1ccc(-c2cnc(NCc3ccccc3)nc2-c2ccc(F)cc2)cc1`: the IC50 is above 100000 nM.

For the molecule `Cn1cccc1Cc1ncc(-c2ccc(S(C)(=O)=O)cc2)c(-c2ccc(F)cc2)n1`, the IC50 is 6540 nM.

As to `CS(=O)(=O)c1ccc(-c2cnc(Cc3ccc(F)cc3)nc2-c2ccc(F)cc2)cc1`, the IC50 was above 100000 nM.

Consider `CN(c1ccccc1)c1ncc(-c2ccc(S(C)(=O)=O)cc2)c(-c2ccc(F)cc2)n1`, for which the IC50 is 4340 nM.

As to `CS(=O)(=O)c1ccc(-c2cnc(Nc3ccccc3)nc2-c2ccc(F)cc2)cc1`, the 50% inhibitory concentration (IC50) is above 100000 nM.

For the molecule `CS(=O)(=O)c1ccc(-c2cnc(CCc3ccccc3)nc2-c2ccc(F)cc2)cc1`, the IC50 is 29400 nM.

For the molecule `CS(=O)(=O)c1ccc(-c2cnc(Cc3ccccn3)nc2-c2ccc(F)cc2)cc1`, the IC50 was above 100000 nM.

With `CS(=O)(=O)c1ccc(-c2cnc(Sc3ccccc3)nc2-c2ccc(F)cc2)cc1`, the 50% inhibitory concentration (IC50) is above 100000 nM.

For a further experiment, the species on record is Homo sapiens. Kind of experiment: Selectivity ratio of IC50 for human COX1 to IC50 for human COX2. The method in brief:
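Ratio of the COX-1 IC50 to the COX-2 IC50. Both IC50s are for inhibition of PGE2 production by COS cells stably expressing human COX-1 or human COX-2, after stimulation with arachidonic acid.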
With `CS(=O)(=O)c1ccc(-c2cnc(Cc3ccc(F)cc3F)nc2-c2ccc(F)cc2)cc1`, the Ratio IC50 is above 457.

For the molecule `CC(C)c1ncc(-c2ccc(S(C)(=O)=O)cc2)c(-c2ccc(F)cc2)n1`, the Ratio IC50 stood at 8.8.

Consider `CS(=O)(=O)c1ccc(-c2cnc(Cc3ccccc3)nc2-c2ccc(F)cc2)cc1`, for which the Ratio IC50 was above 326.

For the molecule `CS(=O)(=O)c1ccc(-c2cnc(CC3CCCCC3)nc2-c2ccc(F)cc2)cc1`, the Ratio IC50 is 247.

As for `CS(=O)(=O)c1ccc(-c2cnc(NCc3ccccc3)nc2-c2ccc(F)cc2)cc1`, the Ratio IC50 was above 145.

Turning to `Cn1cccc1Cc1ncc(-c2ccc(S(C)(=O)=O)cc2)c(-c2ccc(F)cc2)n1`, the Ratio IC50 stood at 284.

Consider `CS(=O)(=O)c1ccc(-c2cnc(Cc3ccc(F)cc3)nc2-c2ccc(F)cc2)cc1`, for which the Ratio IC50 was above 361.

Take `CN(c1ccccc1)c1ncc(-c2ccc(S(C)(=O)=O)cc2)c(-c2ccc(F)cc2)n1`: the Ratio IC50 was 51.

For `CS(=O)(=O)c1ccc(-c2cnc(Nc3ccccc3)nc2-c2ccc(F)cc2)cc1`, the Ratio IC50 was above 1780.

Take `CS(=O)(=O)c1ccc(-c2cnc(CCc3ccccc3)nc2-c2ccc(F)cc2)cc1`: the Ratio IC50 was determined as 5.6.

As for `CS(=O)(=O)c1ccc(-c2cnc(Cc3ccccn3)nc2-c2ccc(F)cc2)cc1`, the Ratio IC50 is above 16.

The species entered for a further experiment is Rattus norvegicus. Kind of experiment: Antiinflammatory activity in Freund's complete adjuvant-induced rat inflammatory pain model assessed as change in weight bearing ability on inflamed paw pretreated 1 hr before and measured 6 hrs after FCA challenge. It counts as functional.
`CS(=O)(=O)c1ccc(-c2cnc(C(O)c3ccccc3)nc2-c2ccc(F)cc2)cc1` (configuration not stated): the ED50 was determined as 1.6 mg/kg.

The target of the next experiment is T2, Prostaglandin G/H synthase 2 (Homo sapiens, UniProt P35354).
T2 sequence (P35354 whole entry): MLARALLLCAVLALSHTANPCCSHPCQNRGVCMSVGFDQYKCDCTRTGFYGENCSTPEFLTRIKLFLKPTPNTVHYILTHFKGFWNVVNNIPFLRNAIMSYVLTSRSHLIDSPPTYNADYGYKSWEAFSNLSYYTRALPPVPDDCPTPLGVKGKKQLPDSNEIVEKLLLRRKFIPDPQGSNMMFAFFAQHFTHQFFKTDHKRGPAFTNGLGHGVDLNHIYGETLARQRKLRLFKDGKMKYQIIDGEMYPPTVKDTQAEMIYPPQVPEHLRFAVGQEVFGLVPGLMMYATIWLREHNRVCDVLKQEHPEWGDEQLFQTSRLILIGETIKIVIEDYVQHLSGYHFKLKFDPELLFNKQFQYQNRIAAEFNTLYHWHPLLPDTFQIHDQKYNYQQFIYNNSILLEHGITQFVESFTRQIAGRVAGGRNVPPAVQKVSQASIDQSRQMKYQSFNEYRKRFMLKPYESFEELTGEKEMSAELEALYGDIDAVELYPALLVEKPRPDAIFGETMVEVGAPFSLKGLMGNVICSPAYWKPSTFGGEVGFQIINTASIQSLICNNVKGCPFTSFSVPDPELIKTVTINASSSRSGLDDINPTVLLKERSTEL
Kind of experiment: Inhibition of human COX2 expressed in african green monkey COS cells assessed as inhibition of arachidonic acid-stimulated PGE2 production by enzyme immunoassay. It counts as cell-based.
Consider `CS(=O)(=O)c1ccc(-c2cnc(Oc3ccccc3)nc2-c2ccc(F)cc2)cc1`, for which the IC50 was above 4640 nM.

With `CS(=O)(=O)c1ccc(-c2cnc(Cc3ccc(F)cc3F)nc2-c2ccc(F)cc2)cc1`, the IC50 stood at 114 nM.

Regarding `CC(C)c1ncc(-c2ccc(S(C)(=O)=O)cc2)c(-c2ccc(F)cc2)n1`, the IC50 was 1140 nM.

For the molecule `CS(=O)(=O)c1ccc(-c2cnc(C(O)c3ccccc3)nc2-c2ccc(F)cc2)cc1` (configuration not stated), the IC50 came to 57 nM.

For `CS(=O)(=O)c1ccc(-c2cnc(Cc3ccccc3O)nc2-c2ccc(F)cc2)cc1`, the IC50 is 43 nM.

Regarding `CS(=O)(=O)c1ccc(-c2cnc(Cc3ccccc3)nc2-c2ccc(F)cc2)cc1`, the IC50 came to 104 nM.

With `CS(=O)(=O)c1ccc(-c2cnc(CC3CCCCC3)nc2-c2ccc(F)cc2)cc1`, the IC50 was 12 nM.

Consider `CS(=O)(=O)c1ccc(-c2cnc(NCc3ccccc3)nc2-c2ccc(F)cc2)cc1`, for which the IC50 turned out to be 686 nM.

On to `Cn1cccc1Cc1ncc(-c2ccc(S(C)(=O)=O)cc2)c(-c2ccc(F)cc2)n1`, for which the half-maximal inhibitory concentration (IC50) worked out at 23 nM.

In the case of `CS(=O)(=O)c1ccc(-c2cnc(Cc3ccccc3)[n+]([O-])c2-c2ccc(F)cc2)cc1`, the IC50 turned out to be 717 nM.

As for `CS(=O)(=O)c1ccc(-c2cnc(Cc3ccc(F)cc3)nc2-c2ccc(F)cc2)cc1`, the concentration for half-maximal inhibition (IC50) is 277 nM.

On to `CN(c1ccccc1)c1ncc(-c2ccc(S(C)(=O)=O)cc2)c(-c2ccc(F)cc2)n1`, for which the concentration for half-maximal inhibition (IC50) turned out to be 85 nM.

For `CS(=O)(=O)c1ccc(-c2cnc(Nc3ccccc3)nc2-c2ccc(F)cc2)cc1`, the half-maximal inhibitory concentration (IC50) is 56 nM.

Regarding `CS(=O)(=O)c1ccc(-c2cnc(CCc3ccccc3)nc2-c2ccc(F)cc2)cc1`, the half-inhibitory concentration (IC50) amounted to 5260 nM.

With `CS(=O)(=O)c1ccc(-c2cnc(Cc3ccccn3)nc2-c2ccc(F)cc2)cc1`, the IC50 was determined as 6320 nM.

On to `CS(=O)(=O)c1ccc(-c2cnc(Sc3ccccc3)nc2-c2ccc(F)cc2)cc1`, for which the IC50 was above 7200 nM.
